A selection: hits, their analogues and other compounds. The true share with any hit is near 0.79%.
bIAP inh – intestinal alkaline phosphatase (bovine) inhibition; inhibition, % at 20 µM; purified bovine IAP, CDP-star luminescence, 30 min; 190,000 tested, under 10 active; AID 1019;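 active = over 50% inhibition of intestinal alkaline phosphatase at 20 µM in the single-dose screen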
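System: purified bovine intestinal alkaline phosphatase (IAP) enzyme; Input: IAP diluted 1/65,000,000 in the well; Measured by: CDP-star luminescence signal; Compound dosing: 20 µM single dose; Incubation: 30 min reaction at room temperature.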
hIAP act – increases human intestinal alkaline phosphatase activity. P09923. purified human IAP, CDP-Star luminescence, 30 min; stronger effect = higher value; 1 = vehicle-only enzyme, 0 = enzyme-free background. activation factor at 10 µM. 330,000 compounds, 0.16% hits. AID 2524;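 active = activation factor of the enzyme at least 2-fold when tested at 20 µM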
Target sequence (P09923 whole entry, looked up): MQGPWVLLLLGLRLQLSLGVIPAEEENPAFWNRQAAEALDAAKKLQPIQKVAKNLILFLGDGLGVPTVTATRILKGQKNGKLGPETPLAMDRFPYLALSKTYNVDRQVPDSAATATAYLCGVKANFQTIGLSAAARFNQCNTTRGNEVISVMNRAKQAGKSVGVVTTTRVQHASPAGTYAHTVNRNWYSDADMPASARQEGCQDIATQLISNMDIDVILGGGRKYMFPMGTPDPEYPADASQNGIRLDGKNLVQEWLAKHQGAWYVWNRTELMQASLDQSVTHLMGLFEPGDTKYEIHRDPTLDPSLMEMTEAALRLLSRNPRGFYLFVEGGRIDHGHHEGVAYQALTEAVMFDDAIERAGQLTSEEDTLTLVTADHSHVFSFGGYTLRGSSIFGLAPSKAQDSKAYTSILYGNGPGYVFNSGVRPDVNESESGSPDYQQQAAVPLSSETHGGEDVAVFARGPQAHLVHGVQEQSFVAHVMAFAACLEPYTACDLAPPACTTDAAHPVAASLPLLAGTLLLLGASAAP
hIAP inh – human IAP inhibition; inhibition, % at 10 µM; 330,000 compounds, 0.12% hits; AID 2544; purified IAP, CDP-Star luminescence, 30 min;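 active = inhibition reaching a set limit with compound at 10 µM in the primary screen, cut at about 35% in these data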;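 also: plate controls were DMSO wells with enzyme for no effect and no-enzyme buffer wells for full effect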
mIAP act – mouse IAP activation; muIAP, CDP-Star luminescence, 30 min; stronger effect = higher value; 1 = vehicle-only enzyme signal, 0 = enzyme-free wells; activation factor at 10 µM; 330,000 compounds, 0.24% hits;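 active = activation factor of at least 2 at 20 µM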
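System: Mouse IAP enzyme | Also added: CDP-Star substrate | Dosing: Compounds dispensed in DMSO | Schedule: 30 min enzyme-substrate-compound incubation at room temperature | Technique: Chemiluminescence readout | Control set: DMSO-only wells and no-enzyme negative control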
bIAP act – increases bovine intestinal alkaline phosphatase activity | purified bovine IAP, CDP-star luminescence, 30 min; stronger effect = higher value; fold of DMSO-control signal, blank-subtracted | activation factor at 20 µM | 200,000 compounds, 0.17% hits | AID 1016;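 active = activation factor of 2 or more at 20 µM, a signal rise over negative controls twice the positive control's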
mIAP block – blocks mouse intestinal alkaline phosphatase | 330,000 compounds, 0.2% hits | purified mouse IAP, CDP-Star luminescence, 30 min | AID 2806 | inhibition, % at 10 µM;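 active = inhibition of at least 40% at 10 µM in the primary screen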;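 also: plate controls were DMSO with enzyme for no effect and no enzyme wells for full effect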
hIAP act conf – human IAP activation confirmation | activation (%Activity, negative = activation), % at 8.3 µM | shares compounds with hIAP act | purified IAP, CDP-Star luminescence, 30 min; stronger effect = lower value | 880 compounds, 10% hits | AID 434926;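 active = at least twofold enzyme activation in any of six single-dose repeats, which the averaged readout prints as negative percent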
The depositor's hits bear a star; i = inactive; nt = no result given.

SMILES | bIAP inh | hIAP act | hIAP inh | mIAP act | bIAP act | mIAP block | hIAP act conf
Oc1ccc(-c2cn3ccccc3n2)cc1O | nt | 0.507 | 49.3* | 0.972 | nt | 2.8 | 12.2
Cc1ccc(NC(=O)CCC(=O)NNC(=S)Nc2ccccc2)c(C)c1 | -54.1 | 2.06* | -106.3 | 1.08 | 1.5 | -7.7 | -25.3
Cc1ccc(SC(C)C(=O)Nc2ncn[nH]2)cc1 (stereo unspecified) | -52.0 | 2.39* | -139.1 | 1.17 | 1.5 | -16.5 | 11.5
CNS(=O)(=O)c1ccc2c(c1)oc(=O)c1cc(S(=O)(=O)NC)ccc12 | 1.2 | 0.962 | 3.8 | 1.06 | 1 | -6.5 | nt
CC(C)(C)OC(=O)NCCCC[C@H](NC(=O)c1nc[nH]c1C(=O)NCc1ccccc1)C(=O)OC(C)(C)C | -17.0 | 1.5 | -50.0 | 1.34 | 1.2 | -34.5 | nt
COc1ccc(NC(=O)NNC(=O)c2cc3ccccc3cc2O)cc1 | nt | 2.34* | -133.6 | 0.937 | nt | 6.3 | 3.6
C[C@@H](NC(=O)c1[nH]cnc1C(=O)Nc1ccon1)c1ccccc1 | nt | 2.07* | -107.0 | 0.864 | nt | 13.6 | -80.0*
COC(=O)CN1C(=O)C(O)(CC(=O)c2ccccc2)c2ccccc21 (stereo unspecified) | 5.5 | 1.17 | -17.3 | 1.01 | 0.9 | -1.1 | nt
CC(C)CC(=O)NC(=S)Nc1ccccc1C(=O)Nc1ccccc1 | -10.0 | 2.7* | -170.2 | 0.682 | 1.1 | 31.8 | 21.2
Cc1ccc(NC(=O)C2CC(=O)n3c(nc4ccccc43)N2)cc1 (stereo unspecified) | -7.0 | 1.68 | -67.5 | 1.99 | 1.1 | -98.8 | nt
CC(=O)c1cccc(S(=O)(=O)N2CCn3cccc3C2C)c1 (stereo unspecified) | nt | 0.991 | 0.9 | 1 | nt | -0.3 | nt
CCCCc1ccc(/C(C)=N/Nc2cc(N3CCOCC3)nc(C)n2)cc1 | nt | 0.899 | 10.1 | 0.989 | nt | 1.1 | nt
Cc1cc(C)c2nc(SCC(=O)NNC(=O)c3ccco3)c(C)cc2c1 | -8.5 | 2.03* | -103.3 | 0.966 | 1.1 | 3.4 | -58.7*
CCOC(=O)C1(CCOc2ccccc2)CCN(Cc2cccc3nonc23)CC1 | 1.1 | 0.811 | 18.9 | 0.884 | 1 | 11.6 | nt
Cc1ccc(CN2CCSc3ccc(C(=O)NC4CCCC4)cc32)cc1 | nt | 1.26 | -26.3 | 1.22 | nt | -21.8 | nt
Clc1ccc(-c2nc(-c3ccccn3)no2)cc1Cl | 10.3 | 2.1* | -110.4 | 0.974 | 0.9 | 2.6 | 3.3
CC1CN(CC(=O)NCc2ccc(Cl)cc2)CC(C)O1 (stereo unspecified) | nt | 1 | -0.3 | 0.979 | nt | 2.1 | nt
CC1CCN(S(=O)(=O)c2ccc3c(c2)CCN3C(=O)C2CCC2)CC1 | nt | 0.816 | 18.4 | 0.984 | nt | 1.6 | nt
Nc1ccc(C(=O)OCC(=O)N2c3ccccc3Sc3ccccc32)cc1[N+](=O)[O-] | -1.5 | nt | nt | nt | 1 | nt | nt
COc1ccc(S(=O)(=O)NNC(=O)C(=O)NNc2ccccn2)cc1 | nt | 3.02* | -202.0 | 0.854 | nt | 14.6 | 5.8
O=C(N/C(=C/c1ccc(Br)cc1)C(=O)N1CCCC1=O)c1ccco1 | -2.4 | 1.41 | -41.2 | 0.968 | 1 | 3.2 | nt
COc1cc(/C=C2\SC(=S)N(NC(=O)c3cccc(O)c3)C2=O)ccc1O | nt | 0.739 | 26.1 | 0.714 | nt | 28.6 | nt
COc1cccc(-c2nc(=S)c3c(n2CCCO)CCCC3)c1 | -2.7 | 2.38* | -137.7 | 1.14 | 1 | -14.4 | 1.0
Cc1cc(C)n(C(=O)C23CC4CC(CC(C4)C2)C3)n1 | 1.5 | 2.36* | -135.6 | 0.865 | 1 | 13.5 | -125.8*
O=C(CCCN1C(=O)/C(=C/c2cccs2)SC1=S)Nc1ccc(O)c(C(=O)O)c1 | 4.4 | nt | nt | nt | 1 | nt | nt
SMILES | bIAP inh | hIAP act | hIAP inh | mIAP act | bIAP act | mIAP block | hIAP act conf
COc1ccc(C(CNC(=O)COc2ccc(Cl)cc2C)N2CCCCC2)cc1 (stereo unspecified) | nt | 1.09 | -8.7 | 1.03 | nt | -3.3 | nt
Cc1ccc(C(=O)Nc2ncn[nH]2)cc1 | nt | 2.12* | -111.9 | 0.968 | nt | 3.2 | -8.4
Cc1ccccc1NC(=O)NCC1CCN(c2ccc(S(=O)(=O)N3CCOCC3)cc2)CC1 | nt | 1.09 | -9.3 | 1.5 | nt | -50.4 | nt
COc1ccc(N2CCOCC2)c(NC(=O)c2ccc3c(c2)OCO3)c1 | nt | 1.02 | -2.2 | 0.965 | nt | 3.5 | nt
On1onc2c3cc(-c4ccccc4)nc3ccc21 | 18.3 | 0.634 | 36.6* | 0.909 | 0.8 | 9.1 | -3.4
CCOCCCNC(=O)CCC(=O)NNc1nc2ccccc2c2nc(C)nn12 | -34.2 | 3.07* | -206.8 | 1.01 | 1.3 | -0.6 | 4.3
O=c1c2ccccc2oc2cc(OCc3cccc(F)c3)cc(O)c12 | nt | 0.989 | 1.1 | 1.03 | nt | -3.3 | nt
CCOC(=O)C1(Cc2ccccc2)CCN(Cc2cc(OC)c3c(c2)OCO3)CC1 | -9.2 | 0.989 | 1.1 | 1.19 | 1.1 | -18.8 | nt
Cc1cc(=O)[nH]c(SCC(=O)c2ccc(O)c(O)c2)n1 | nt | 0.567 | 43.3* | 0.67 | nt | 33.0 | 5.7
CCN(CC)c1ccc(N=Nc2nn(C)c(C)c2[N+](=O)[O-])cc1 | 23.6 | 0.534 | 46.6* | 0.673 | 0.8 | 32.7 | 34.7
CCOC(=O)c1cnc(-n2nc(C)cc2C)nc1NNc1nc(C)cc(C)n1 | nt | 2 | -100.0 | 0.663 | nt | 33.7 | 71.7
Cn1nc(C(=O)NCc2ccc(F)cc2)cc1C(=O)NCc1ccc(F)cc1 | nt | 1.01 | -0.7 | 1.05 | nt | -4.8 | nt
C[C@@H]1O[C@@H](O[C@@H]2C(=O)c3c(O)cc(O)cc3O[C@H]2c2ccc(O)c(O)c2)[C@H](O)[C@H](O)[C@H]1O | nt | 0.646 | 35.4* | 0.865 | nt | 13.5 | -42.9
Cc1cc(C)nc(N2CCN(c3ccc(F)cc3)CC2)n1 | nt | 1.26 | -26.3 | 1.03 | nt | -3.5 | nt
Cc1ccc2oc(C(=O)N3CCCCCC3)c(C)c2c1 | nt | 0.544 | 45.6* | 1.01 | nt | -1.1 | 2.3
COc1ccc(N=Cc2sc3ccccc3c2Cl)cc1 | 4.4 | 0.622 | 37.8* | 0.988 | 1 | 1.2 | -34.2
O=c1cc(-c2ccccc2)[nH]n1-c1nc2ccccc2[nH]1 | -63.5 | 2.02* | -101.9 | 0.906 | 1.6 | 9.4 | -58.4*
Cc1ncoc1C(=O)Nc1ccc2c(c1)OCCO2 | 5.3 | 0.841 | 15.9 | 0.922 | 0.9 | 7.8 | nt
COC(=O)c1ccc(C(=O)NC2CCSc3ccccc32)cc1 (stereo unspecified) | nt | 0.967 | 3.3 | 0.922 | nt | 7.8 | nt
COC(=O)/C=C1/C(=O)N/C(=N\c2nc(C)cc(C)n2)N1c1ccc(OC)cc1 | 2.4 | 0.836 | 16.4 | 0.945 | 1 | 5.5 | nt
Cc1cc(SCC(=O)N/N=C/c2ccc(O)c(O)c2)c(C)cc1Br | 13.5 | 1.15 | -14.8 | 0.843 | 0.9 | 15.7 | nt
O=C(NCC(F)(F)F)Nc1cccnc1 | 9.9 | 0.46 | 54.0* | 1.11 | 0.9 | -11.4 | 7.4
O=S(=O)(c1ccc2ccccc2c1)n1cccn1 | nt | 0.586 | 41.4* | 1.03 | nt | -3.3 | -3.4
CCCCn1c(=N)n(CC(=O)c2ccco2)c2ccccc21 | 17.8 | 0.879 | 12.1 | 1.07 | 0.8 | -7.4 | nt
